STAT3 blocker: IL-6 driven STAT3 reporter inhibitors, primary screen, U3A cells, luciferase, luminescence, MLSCN library. IL-6 STAT3-luciferase reporter; host cell line lacks STAT1. inhibition, % at 5.5 µM. 0.89% of 190,000 active. AID 862, 2007;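 active = inhibition above the mean inhibition across all screened compounds plus 3 SD, cut at about 44% in these data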;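 note: 0% = DMSO only wells and 100% = 100 µM nifuroxazide control wells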
STAT3 act-1: IL-6 driven STAT3 reporter potentiators, primary screen, U3A cells, luciferase, luminescence, MLSCN library; IL-6 STAT3-luciferase reporter; 100% = signal with IL-6 EC80 alone; activation (% of control), % at 5.6 µM; 0.91% of 190,000 active; AID 871, 2007;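 active = activation above the screen-wide mean of compound activation plus 3 SD, cut at about 130% in these data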;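 note: 0% = background luminescence of wells with medium and substrate only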
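Test system: human U3A cells carrying STAT3-luciferase construct; control set: IL-6-only wells as 100% reference; timing: compound pre-incubation 1 h before IL-6, then 6 h stimulation at 37 °C; also added: IL-6 stimulus at 33 ng/mL final; evaluation: % activation versus median of IL-6-stimulated wells; detection: reporter luminescence signal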
STAT1 blocker: STAT1 signaling inhibitors, primary screen, cell-based, HTS, luciferase reporter; 0.35% of 200,000 active; inhibition, % at 5.5 µM; AID 920, 2007; NIH 3T3 STAT1-luciferase reporter, IFN-gamma, luminescence;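 active = inhibition above a set limit, the mean inhibition across all tested compounds plus 3 SD, cut at about 34% in these data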;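 note: 0% = IFN-gamma with DMSO and 100% = IFN-gamma with 300 µM nifuroxazide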
STAT1 act-1: STAT1 signaling activators, primary screen, cell-based, HTS, luciferase reporter | NIH 3T3 STAT1-luciferase reporter, IFN-gamma, luminescence; 100% = IFN-gamma alone, no compound | activation (% of control), % at 5.5 µM | 2.6% of 200,000 active | AID 932, 2007;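 active = activation above the screen-wide mean activation plus 3 SD, cut at about 130% in these data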;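 note: raw ratio to IFN-gamma control signal so 100% means no change and 0% no light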
STAT3 act-2: STAT3 reporter potentiators, retest of hits, confirmation, U3A cells, luciferase, luminescence; shares compounds with STAT3 act-1; IL-6 potentiation; U3A cells lack STAT1; 100 means same as IL-6 alone; potentiation (% of control), % at 5.7 µM; 64% of 1,200 active;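 active = percent activation of the STAT3 luciferase reporter above a set limit taken from the earlier primary screen, cut at about 130% in these data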;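 note: 0% = background signal of medium plus substrate and 100% = median of IL-6 with DMSO wells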
NFkB act STAT3ct: NF-kB reporter activators in human cells, counter-screen for STAT3 activator project | shares compounds with STAT3 act-1 | NF-kappaB reporter activation | activation (% of control), % at 5.7 µM | 11% of 1,200 active | AID 1309, 2008; in the data active = activation above about 120%;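 note: reporter induced by TNF-alpha stimulation; 100% = median of stimulated DMSO wells and 0% = no signal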
STAT1 act-2: STAT1 reporter activators, IFN-gamma induced, counter-screen for STAT3 activator project, cell-based, NIH 3T3, luciferase luminescence | shares compounds with STAT3 act-1 | NIH 3T3 STAT1-luciferase reporter | activation (% of control), % at 5.7 µM | AID 1318, 2008 | 13% of 1,200 active;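 active = activation above the solvent-only control well mean plus 3 SD, set per screening run, cut at about 120% in these data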;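 note: 100% = IFN-gamma with DMSO median signal so 100% means no change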
Active calls of the source: *; / = no result given. An excerpt weighted towards active compounds, which were near 4.3% of everything screened.

SMILES	STAT3 blocker	STAT3 act-1	STAT1 blocker	STAT1 act-1	STAT3 act-2	NFkB act STAT3ct	STAT1 act-2
Clc1ccccc1OCc1nc(-c2ccc(Br)o2)no1	-33.0	136.7*	-25.2	122.8	126.3	109.9	125.4*
COc1ccc(C(=O)C2CCCN(Cc3c[nH]c4ccccc34)C2)c(OC)c1 (stereo unspecified)	-43.6	142.5*	9.9	89.6	141.1*	104.0	99.9
O=c1[nH]nc(Cc2ccc3ccccc3n2)c2ccccc12	-58.0	146.8*	-11.1	109.9	124.6	104.6	114.6
CCN(CC)S(=O)(=O)c1cc(NC(=O)CSc2nccn2C)ccc1C	17.9	88.4	-2.4	101.9	/	/	/
O=C(CC1Nc2ccccc2NC1=O)Nc1ccc2c(c1)OCO2 (stereo unspecified)	13.5	89.8	-13.7	111.2	/	/	/
COc1nc2ccccc2nc1CCC(=O)O	3.2	99.2	-7.2	104.9	/	/	/
CN1CCN(c2cnn(-c3ccccc3)c(=O)c2Br)CC1	0.6	103.5	-14.8	110.3	/	/	/
O=c1c2ccc([N+](=O)[O-])c3cccc(c32)c2nc3ccccc3n12	-47.5	147.9*	18.6	83.4	149.8*	68.6	88.2
CCOc1ccc(CCNC(=O)CSc2cc(=O)n(CC)c3ccccc23)cc1OCC	5.0	94.1	6.9	95.6	/	/	/
COc1ccc(NS(=O)(=O)c2ccc(O)c(NC(=O)c3ccc(S(=O)(=O)N4CCCCCC4)cc3)c2)cc1	2.6	95.8	4.1	96.4	/	/	/
CNc1nc(-c2c[nH]c3ccccc23)cs1	-59.7	160.6*	6.0	94.5	152.0*	99.8	94.6
CN1/C(=C\C=Nc2ccc3ccccc3c2)C(C)(C)c2ccccc21	-42.6	147.8*	8.3	92.5	119.4	105.3	94.0
Nc1ccc(-c2nc3ccc(N)cc3o2)cc1	4.5	100.3	-27.3	124.8	/	/	/
O=C(CCc1ccc(S(=O)(=O)N2CCOCC2)cc1)OCc1nc2ccccc2s1	-43.7	141.8*	-21.9	120.4	146.6*	121.9*	135.7*
CC(=O)Nc1ccccc1-c1nn[nH]n1	-55.8	150.8*	9.0	91.8	141.8*	111.3	100.2
COc1ccc(OCc2cnc(Cl)s2)cc1	0.1	108.8	-13.2	110.5	/	/	/
O=[N+]([O-])c1cc(S(=O)(=O)C(F)(F)F)ccc1Sc1nc2ccccc2s1	-7.6	106.3	-1.8	101.6	/	/	/
Cc1cc(-c2ccccc2)nc(Cl)c1C#N	0.9	102.4	0.0	100.0	/	/	/
CCCCC(=O)Nc1cc(Cl)ccc1C(=O)O	10.4	97.7	-2.8	101.3	/	/	/
CCC(C)(C(=O)NC1CCCC1)N(C(=O)c1cnccn1)c1ccccc1 (stereo unspecified)	-40.4	137.0*	-0.1	100.1	116.8	99.7	103.2
O=C(O)CSc1c[nH]c2ccccc12	-48.6	150.6*	9.2	91.5	121.3	103.9	95.6
N#C/C(=C\c1ccc(Cl)c([N+](=O)[O-])c1)c1ccccn1	16.2	89.7	1.7	97.1	/	/	/
CC(C)CN(C(=O)CN1CCN(c2ccccc2F)CC1)c1c(N)n(CC(C)C)c(=O)[nH]c1=O	-2.2	103.9	-0.9	100.8	/	/	/
Cc1ccc(S(=O)(=O)Nc2ccc3c4c(cccc24)CC3)c(C)c1	6.1	98.7	-7.5	106.9	/	/	/
CC1=NN(c2ccccc2)C(=O)/C1=C/c1ccc[nH]1	-64.8	150.4*	-8.0	107.1	159.8*	119.9	117.0
SMILES	STAT3 blocker	STAT3 act-1	STAT1 blocker	STAT1 act-1	STAT3 act-2	NFkB act STAT3ct	STAT1 act-2
CC(=O)NCC(=O)OC(C(=O)c1ccccc1)c1ccc(Cl)cc1 (stereo unspecified)	-11.2	107.7	-9.0	108.6	/	/	/
COc1ccc(C2c3[nH]c4ccccc4c3CCN2C(=O)c2cn3ccccc3n2)c(F)c1 (stereo unspecified)	-64.5	161.0*	-29.1	124.7	159.0*	110.6	105.4
COc1cccc(-c2nc(N3CCCCC3C)c3ccccc3n2)c1O (stereo unspecified)	-42.1	138.1*	9.7	91.1	138.1*	105.1	98.6
O=C(CCCSc1nc2ccccc2s1)NCc1ccco1	-56.5	149.6*	-1.0	100.9	135.8*	100.5	96.9
Fc1ccc(OCc2nc(-c3ccc(Br)o3)no2)c(F)c1	-3.6	106.9	-5.3	104.8	/	/	/
COc1ccc(F)cc1C(=O)C1CCCN(Cc2ccc(Sc3nncn3C)o2)C1 (stereo unspecified)	-8.2	112.6	4.6	95.5	/	/	/
O=C(CN1CCN(Cc2ccccc2)CC1)c1c[nH]c2ccccc12	-41.7	137.8*	2.8	97.4	123.3	99.9	98.1
O=C(NC(=S)Nc1nc2c(s1)CCCC2)c1ccccc1	-60.7	147.8*	-23.6	121.1	205.8*	141.9*	199.9*
CCc1cccc(NC(=O)CN(c2ccc(OC)cc2)S(=O)(=O)c2c(C)n[nH]c2C)c1	5.9	101.2	12.8	88.3	/	/	/
Cc1ccc(S(=O)(=O)Nc2ccc3nc(C)sc3c2)cc1	27.2	79.3	14.9	86.4	/	/	/
COCCNC(=O)C(c1ccncc1)N(Cc1ccccc1)C(=O)Cn1nnc2ccccc21 (stereo unspecified)	7.1	104.4	-26.3	123.2	/	/	/
Clc1ccc(C2Nc3ccccc3-n3cccc32)cc1 (stereo unspecified)	-73.0	165.6*	5.0	95.6	160.3*	113.4	114.3
CCC1=Nc2cc(C(=O)NCc3ccco3)ccc2Sc2ccc(C)cc21	-57.9	144.9*	4.5	96.0	120.0	154.3*	118.3
Cc1ccc(C)c(NC(=S)c2nc3ccccc3s2)c1	-53.3	141.9*	-4.5	104.0	203.4*	126.6*	129.6*
N#C/C(=C\c1ccc(N2CCOCC2)c([N+](=O)[O-])c1)c1nc2ccccc2[nH]1	-21.2	117.9	-3.1	102.8	/	/	/
Brc1ccc2ncnc(Nc3cccc4ccccc34)c2c1	-42.1	147.3*	27.7	75.1	163.2*	97.3	87.8
Cc1cc(C)c(C)c(OC(=O)c2sc(Cl)nc2C)c1	-1.2	101.7	7.8	93.0	/	/	/
Cc1ccsc1C1CC(=O)OC2=C1C(=O)CC(C)(C)C2 (stereo unspecified)	3.1	101.1	-1.5	99.9	/	/	/
CC(=O)NC1C(OCc2ccccc2)OC2COC(c3ccccc3)OC2C1OCC(=O)O (stereo unspecified)	6.3	96.6	-2.7	100.7	/	/	/

Compound activity as filed in PubChem.
